2 compounds from ChEMBL document CHEMBL1275461, “Early bactericidal activity and pharmacokinetics of the diarylquinoline TMC207 in treatment of pulmonary tuberculosis” (Antimicrob Agents Chemother, 2008) can be followed below.

In data set [1] the test system is Mycobacterium tuberculosis. The data set can be described thus: Bactericidal activity against Mycobacterium tuberculosis in pulmonary tuberculosis patient assessed as reduction in sputum bacterial count at 300 mg/kg, po once daily measured after 5 days. It is filed as functional. The essentials:
(§1)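 Hospitalized treatment-naïve smear-positive patients took oral doses once daily, observed, after breakfast. Sputum was pooled over 16 h overnight at baseline, after each of the 7 dosing days, and on the night after the first standard-therapy dose. Sputum was stirred, digested with dithiothreitol for 20 min at room temperature, and diluted 10-fold. Dilutions were plated in quadruplicate on selective 7H11 agar and counted after 3-4 weeks at 37°C at 20-200 colonies. The read-out was change in log10 CFU/ml from baseline, with a count of 0 set to log 0.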

In data set [2] the test system is Mycobacterium tuberculosis. The data set can be described thus: Bactericidal activity against Mycobacterium tuberculosis in pulmonary tuberculosis patient assessed as reduction in sputum bacterial count at 300 mg/kg, po once daily measured after 6 days. The data set is classed as functional. Put shortly: as §1
For data set [3], the system named is Mycobacterium tuberculosis. The data set can be described thus: Bactericidal activity against Mycobacterium tuberculosis in pulmonary tuberculosis patient assessed as reduction in sputum bacterial count at 300 mg/kg, po once daily measured after 4 days. It is filed as functional. The essentials:
as §1

The subject of data set [4] is Mycobacterium tuberculosis. The data set can be described thus: Bactericidal activity against Mycobacterium tuberculosis in pulmonary tuberculosis patient assessed as reduction in sputum bacterial count at 300 mg/kg, po once daily measured after 7 days. The data set is classed as functional. Put shortly:
as §1

The test system of data set [5] is Mycobacterium tuberculosis. The data set can be described thus: Bactericidal activity against Mycobacterium tuberculosis in pulmonary tuberculosis patient assessed as reduction in sputum bacterial count at 300 […], po once daily measured after 1 day. It is filed as functional. Put shortly: as §1
In data set [6] the test system is Mycobacterium tuberculosis. The data set can be described thus: Bactericidal activity against Mycobacterium tuberculosis in pulmonary tuberculosis patient assessed as reduction in sputum bacterial count at 300 […], po once daily measured after 2 days. The data set is classed as functional. The essentials: as §1
The subject of data set [7] is Homo sapiens. The data set can be described thus: Toxicity in pulmonary tuberculosis patient assessed as hemoptysis at 300 mg/kg, po once daily. The arrangement: dose 300 mg/kg, route oral. As to conditions: in vivo. It is filed as organism-based.
Data set [8] relates to Homo sapiens. The data set can be described thus: Cardiotoxicity in pulmonary tuberculosis patient assessed as increase in QT interval at 300 mg/kg, po once daily for 7 days. The arrangement: dose 300 mg/kg, route oral. Particulars: in vivo, 168 h. It is filed as toxicity, organism-based.
In data set [9] the test system is Mycobacterium tuberculosis. The data set can be described thus: Bactericidal activity against Mycobacterium tuberculosis in pulmonary tuberculosis patient assessed as reduction in sputum bacterial count at 300 […], po once daily measured after 3 days. The data set is classed as functional. Put shortly:
as §1

In data set [10] the test system is Mycobacterium tuberculosis. The data set can be described thus: Bactericidal activity against Mycobacterium tuberculosis in pulmonary tuberculosis patient assessed as reduction in sputum bacterial count at 300 mg/kg, po once daily measured on day 8 after starting standard TB therapy. The data set is classed as functional. Put shortly:
as §1

In data set [11] the test system is Homo sapiens. The data set can be described thus: Cardiotoxicity in pulmonary tuberculosis patient assessed as increase in QT interval at 600 mg/kg, po once daily for 7 days. It is filed as toxicity, organism-based. Details: dose 600 mg/kg, route oral. As to conditions: in vivo, 168 h.
The subject of data set [12] is Mycobacterium tuberculosis. The data set can be described thus: Bactericidal activity against Mycobacterium tuberculosis in pulmonary tuberculosis patient assessed as reduction in sputum bacterial count at 600 mg/kg, po once daily measured after 6 days. The data set is classed as functional. The essentials:
as §1

Data set [13] relates to Mycobacterium tuberculosis. The data set can be described thus: Bactericidal activity against Mycobacterium tuberculosis in pulmonary tuberculosis patient assessed as reduction in sputum bacterial count at 600 mg/kg, po once daily measured after 2 days. It is filed as functional. Put shortly: as §1
Data set [14] has as its system Mycobacterium tuberculosis. The data set can be described thus: Bactericidal activity against Mycobacterium tuberculosis in pulmonary tuberculosis patient assessed as reduction in sputum bacterial count at 600 mg/kg, po once daily measured on day 8 after starting standard TB therapy. It is filed as functional. The essentials:
as §1

Data set [15] concerns Mycobacterium tuberculosis. The data set can be described thus: Bactericidal activity against Mycobacterium tuberculosis in pulmonary tuberculosis patient assessed as reduction in sputum bacterial count at 600 mg/kg, po once daily measured after 4 days. It is filed as functional. Put shortly: as §1
The subject of data set [16] is Mycobacterium tuberculosis. The data set can be described thus: Bactericidal activity against Mycobacterium tuberculosis in pulmonary tuberculosis patient assessed as reduction in sputum bacterial count at 600 […], po once daily measured after 1 day. The data set is classed as functional. Put shortly:
as §1

In data set [17] the test system is Mycobacterium tuberculosis. The data set can be described thus: Bactericidal activity against Mycobacterium tuberculosis in pulmonary tuberculosis patient assessed as reduction in sputum bacterial count at 600 mg/kg, po once daily measured after 7 days. It is filed as functional. Put shortly:
as §1

Data set [18] relates to Mycobacterium tuberculosis. The data set can be described thus: Bactericidal activity against Mycobacterium tuberculosis in pulmonary tuberculosis patient assessed as reduction in sputum bacterial count at 600 mg/kg, po once daily measured after 3 days. The data set is classed as functional. The essentials:
as §1

With `NNC(=O)c1ccncc1` [ISONIAZID], the log10CFU/ml in [1] is -1.41; in data set [2], -1.68; in data set [3] it was -1.32; in data set [4] it was -1.88; in [5], -0.43; in [6] it was -0.57. Besides, the log10CFU/ml in data set [9] is reported as -1.34; in [10] it was -1.94. Further, the Activity in the data set with Homo sapiens [7] is 13.3%. For the same compound, the Time with Homo sapiens [8] is listed as 20.2 ms.
Consider `CO[C@H]1/C=C/O[C@@]2(C)Oc3c(C)c(O)c4c(O)c(c(/C=N/N5CCN(C)CC5)c(O)c4c3C2=O)NC(=O)/C(C)=C\C=C\[C@H](C)[C@H](O)[C@@H](C)[C@@H](O)[C@@H](C)[C@H](OC(C)=O)[C@@H]1C` [RIFAMPIN], for which the Time in the data set with Homo sapiens [11] was 13 ms. Further, the log10CFU/ml is on record as -1.55 in [12]; -0.88 in [13]; -1.82 in data set [14]; -1.17 in data set [15]; -0.28 in data set [16]; -1.7 in data set [17]. Besides, the log10CFU/ml in data set [18] is on record as -0.89.
